According to ChEMBL document CHEMBL1135410, “Adenine nucleotide analogues locked in a Northern methanocarba conformation: enhanced stability and potency as P2Y(1) receptor agonists” (J Med Chem, 2002):
The source made the active and inactive calls. The calls are words filed in the database; no cut-off is given here.

Legend:
[1] = molecular target: P2Y purinoceptor 1 (Meleagris gallopavo) (UniProt P49652); experiment: Agonist activity by measuring Purinoceptor P2Y1-promoted phospholipase C activity in turkey erythrocyte membranes; No effect as either agonist or antagonist at 10 uM; type: functional, cell membranes
Summary of the method: (§1)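 Turkey erythrocytes labelled 18–24 h at 37 °C with 2-[3H]myo-inositol in inositol-free DMEM. Ghosts (about 175 μg protein) incubated 5 min at 30 °C in pH 7.0 Hepes/KCl buffer with EGTA, CaCl2 and MgSO4, plus 1 μM GTPγS and the agonist. Total [3H]inositol phosphates separated by anion exchange. EC50 from four-parameter logistic fit, at least three experiments.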

Rattus norvegicus = organism: Rattus norvegicus; experiment: Hydrolysis rate of compound as substrate of purified recombinant rat Ecto-5'-nucleotidase; type: functional; set-up: scale not given: the % may be the effect or the level left
Summary of the method: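 Purified baculovirus-expressed rat ecto-5′-nucleotidase (0.5 μg) incubated 10 min at 37 °C with 100 μM (final) substrate in Tris-buffered saline containing 0.4 mM MgCl2, pH 7.4. Reaction stopped with 5% TCA. Released inorganic phosphate measured by the Lanzetta method. Activity expressed relative to AMP (100%). Two experiments, each in duplicate.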

P2Y purinoceptor 1 [2] = molecular target: T1, P2Y purinoceptor 1 (Homo sapiens, UniProt P47900); experiment: Accumulation of inositol phosphate in 1321N1 astrocytoma cells expressing human P2Y1 purinoceptor; type: cell-based
Summary of the method: (§2)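 Inositol phosphate accumulation measured in 1321N1 human astrocytoma cells stably expressing human P2Y1, P2Y2, P2Y4 or P2Y11 receptor. Full concentration–effect curves, repeated in at least three separate experiments run in duplicate or triplicate. EC50 from four-parameter logistic fit. Relative efficacy (%) taken against a maximal effective concentration of UTP or UDP in the same experiment.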

P2Y purinoceptor 2 [3] = molecular target: T2, P2Y purinoceptor 2 (Homo sapiens, UniProt P41231); experiment: (§3) Agonist activity by measuring inositol phosphate accumulation in 1321N1 human astrocytoma cells stably expressing human P2Y purinoceptor 2; type: functional; summary of the method: as §2
[4] = molecular target: T3, P2Y purinoceptor 11 (Homo sapiens) (UniProt Q96G91); experiment: Agonist activity by measuring inositol phosphate accumulation in 1321N1 human astrocytoma cells stably expressing human P2Y purinoceptor 11; No effect as either agonist or antagonist at 10 uM; type: functional; summary of the method: as §2
T3 sequence (whole entry): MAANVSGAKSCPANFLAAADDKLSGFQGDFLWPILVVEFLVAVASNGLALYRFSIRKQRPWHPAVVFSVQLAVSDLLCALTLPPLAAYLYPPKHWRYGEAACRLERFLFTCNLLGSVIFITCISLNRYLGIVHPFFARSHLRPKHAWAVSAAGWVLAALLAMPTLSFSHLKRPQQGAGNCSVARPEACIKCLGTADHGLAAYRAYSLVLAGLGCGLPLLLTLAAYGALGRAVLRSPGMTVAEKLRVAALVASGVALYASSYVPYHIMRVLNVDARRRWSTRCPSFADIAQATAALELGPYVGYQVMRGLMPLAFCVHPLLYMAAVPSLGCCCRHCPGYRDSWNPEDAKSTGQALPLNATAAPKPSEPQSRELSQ

[5] = molecular target: P2Y purinoceptor 4 (Homo sapiens) (UniProt P51582); experiment: Agonist activity by measuring the agonist potencies of the corresponding ribose- containing nucleotides, for the receptor subtype human P2Y purinoceptor 4; No effect as either agonist or antagonist at 10 uM; type: functional; summary of the method: as §2
P2Y purinoceptor 1 [6] = molecular target: P2Y purinoceptor 1 (Meleagris gallopavo, UniProt P49652); experiment: Activation of Purinoceptor P2Y1-mediated phospholipase C in turkey erythrocyte membranes; type: cell membranes
Summary of the method: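 Turkey erythrocytes labelled 18–24 h at 37 °C with 2-[3H]myo-inositol in inositol-free DMEM. Total [3H]inositol phosphates separated by anion exchange. EC50 from four-parameter logistic fit, at least three experiments.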

P2Y purinoceptor 2 [7] = molecular target: T2, P2Y purinoceptor 2; experiment: as §3; type: functional; summary of the method: as §2; remark: listed apart in the source
[8] = molecular target: P2Y purinoceptor 1 (Meleagris gallopavo) (UniProt P49652); experiment: Agonist activity by measuring Purinoceptor P2Y1-promoted phospholipase C activity in turkey erythrocyte membranes; NE means no effect.; type: functional, cell membranes; summary of the method: as §1
[9] = molecular target: T4, Ectonucleoside triphosphate diphosphohydrolase 1 (Rattus norvegicus) (UniProt P97687); experiment: Hydrolysis rate as substrate of rat Ectonucleoside triphosphate diphosphohydrolase 1 (NTPDase 1) (Ecto-apyrase); set-up: scale not given: the % may be the effect or the level left
T4 sequence (whole entry): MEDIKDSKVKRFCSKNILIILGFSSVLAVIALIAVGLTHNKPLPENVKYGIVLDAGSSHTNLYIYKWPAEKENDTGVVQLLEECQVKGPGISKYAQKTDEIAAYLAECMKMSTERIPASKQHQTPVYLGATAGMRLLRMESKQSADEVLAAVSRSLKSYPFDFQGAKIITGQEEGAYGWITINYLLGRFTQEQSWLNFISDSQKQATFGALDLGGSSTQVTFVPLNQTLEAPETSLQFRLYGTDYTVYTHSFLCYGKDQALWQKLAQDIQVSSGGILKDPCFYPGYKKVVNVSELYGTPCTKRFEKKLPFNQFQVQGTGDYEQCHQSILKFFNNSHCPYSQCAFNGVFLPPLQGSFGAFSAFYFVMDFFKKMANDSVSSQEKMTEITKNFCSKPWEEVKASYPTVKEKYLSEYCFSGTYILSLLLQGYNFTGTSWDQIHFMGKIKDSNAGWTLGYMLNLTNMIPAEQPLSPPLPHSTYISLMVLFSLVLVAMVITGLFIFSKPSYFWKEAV
Summary of the method: (§4)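 Intact CHO cells stably expressing rat NTPDase1 or NTPDase2, seeded 24 h before assay. Incubated at 37 °C in Hepes-buffered saline, pH 7.4, with nucleotide substrate. Supernatant aliquots taken over time and analysed by HPLC at 260 nm. Rate expressed relative to ATP (100%). Nontransfected CHO cells served as control. Two experiments, each in duplicate.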

[10] = molecular target: T5, Ectonucleoside triphosphate diphosphohydrolase 2 (Rattus norvegicus) (UniProt O35795); experiment: Hydrolysis rate as substrate of rat Ectonucleoside triphosphate diphosphohydrolase 2 (NTPDase 2) (Ecto-apyrase); set-up: scale not given: the % may be the effect or the level left; summary of the method: as §4
T5 sequence (whole entry): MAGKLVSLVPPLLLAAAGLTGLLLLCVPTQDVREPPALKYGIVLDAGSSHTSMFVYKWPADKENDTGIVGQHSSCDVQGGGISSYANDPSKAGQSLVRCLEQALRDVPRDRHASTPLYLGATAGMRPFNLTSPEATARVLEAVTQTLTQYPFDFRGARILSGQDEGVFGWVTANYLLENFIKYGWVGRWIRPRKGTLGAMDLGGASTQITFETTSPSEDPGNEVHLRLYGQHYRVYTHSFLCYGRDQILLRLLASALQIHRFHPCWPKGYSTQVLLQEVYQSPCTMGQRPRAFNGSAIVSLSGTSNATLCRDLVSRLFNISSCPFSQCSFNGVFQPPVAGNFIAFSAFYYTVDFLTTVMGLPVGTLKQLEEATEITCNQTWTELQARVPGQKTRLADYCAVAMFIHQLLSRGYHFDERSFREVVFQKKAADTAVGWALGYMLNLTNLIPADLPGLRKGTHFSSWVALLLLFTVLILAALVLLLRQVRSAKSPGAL

[11] = molecular target: P2Y purinoceptor 4 (Homo sapiens) (UniProt P51582); experiment: Agonist activity by measuring inositol phosphate accumulation in 1321N1 human astrocytoma cells stably expressing human P2Y purinoceptor 4; No effect as either agonist or antagonist at 10 uM; type: functional; summary of the method: as §2
P2Y purinoceptor 1 [12] = molecular target: T1, P2Y purinoceptor 1; experiment: Agonist activity by measuring inositol phosphate accumulation in 1321N1 human astrocytoma cells stably expressing human P2Y purinoceptor 1; No effect as either agonist or antagonist at 10 uM; type: functional; summary of the method: as §2
[13] = molecular target: P2Y purinoceptor 1 (Meleagris gallopavo) (UniProt P49652); experiment: Agonist activity by measuring Purinoceptor P2Y1-promoted phospholipase C activity in turkey erythrocyte membranes; type: functional, cell membranes; summary of the method: as §1

T2 sequence (P41231 whole entry): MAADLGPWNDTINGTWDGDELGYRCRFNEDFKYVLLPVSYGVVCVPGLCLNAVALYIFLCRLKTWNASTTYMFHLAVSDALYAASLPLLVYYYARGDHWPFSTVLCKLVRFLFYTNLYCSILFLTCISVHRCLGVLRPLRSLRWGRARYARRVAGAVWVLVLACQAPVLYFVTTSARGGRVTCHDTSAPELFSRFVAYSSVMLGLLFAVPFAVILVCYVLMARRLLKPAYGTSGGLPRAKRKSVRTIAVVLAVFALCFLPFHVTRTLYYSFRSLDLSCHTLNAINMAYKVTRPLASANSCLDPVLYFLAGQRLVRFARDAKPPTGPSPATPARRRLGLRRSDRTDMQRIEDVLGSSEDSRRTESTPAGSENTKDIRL
T1 sequence (P47900 whole entry): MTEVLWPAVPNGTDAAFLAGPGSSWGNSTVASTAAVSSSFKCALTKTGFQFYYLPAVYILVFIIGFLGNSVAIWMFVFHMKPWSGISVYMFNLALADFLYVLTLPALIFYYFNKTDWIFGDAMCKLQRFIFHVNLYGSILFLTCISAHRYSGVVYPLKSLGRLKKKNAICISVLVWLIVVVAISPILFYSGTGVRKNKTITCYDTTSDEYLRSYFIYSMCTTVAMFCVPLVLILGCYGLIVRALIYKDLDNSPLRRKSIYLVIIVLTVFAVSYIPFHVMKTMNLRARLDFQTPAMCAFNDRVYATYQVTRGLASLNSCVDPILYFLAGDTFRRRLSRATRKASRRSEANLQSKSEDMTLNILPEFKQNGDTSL
Sequence of P2Y purinoceptor 1 (Meleagris gallopavo) (P49652 whole entry): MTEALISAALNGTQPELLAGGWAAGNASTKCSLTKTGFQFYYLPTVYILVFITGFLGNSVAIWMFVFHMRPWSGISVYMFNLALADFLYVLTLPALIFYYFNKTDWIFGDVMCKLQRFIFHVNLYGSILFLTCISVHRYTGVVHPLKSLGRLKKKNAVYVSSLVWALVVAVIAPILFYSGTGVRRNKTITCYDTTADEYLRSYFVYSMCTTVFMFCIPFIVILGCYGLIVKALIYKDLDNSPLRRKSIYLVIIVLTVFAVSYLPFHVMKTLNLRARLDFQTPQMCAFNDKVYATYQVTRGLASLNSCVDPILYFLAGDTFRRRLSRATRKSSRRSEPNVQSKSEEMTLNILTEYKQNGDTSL
Sequence of P2Y purinoceptor 1 (Meleagris gallopavo, UniProt P49652) (P49652 whole entry): as above
Sequence of P2Y purinoceptor 4 (Homo sapiens) (P51582 whole entry): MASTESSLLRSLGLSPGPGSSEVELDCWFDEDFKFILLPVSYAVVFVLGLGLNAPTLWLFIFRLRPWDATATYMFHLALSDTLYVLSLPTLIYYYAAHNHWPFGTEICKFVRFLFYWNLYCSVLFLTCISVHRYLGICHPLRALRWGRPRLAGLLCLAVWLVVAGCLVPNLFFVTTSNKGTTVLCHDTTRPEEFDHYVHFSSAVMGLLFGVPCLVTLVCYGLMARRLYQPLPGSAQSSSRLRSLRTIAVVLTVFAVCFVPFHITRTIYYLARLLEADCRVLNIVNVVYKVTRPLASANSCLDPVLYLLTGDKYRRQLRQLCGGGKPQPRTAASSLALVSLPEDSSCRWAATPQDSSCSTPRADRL

CNC(=O)[C@@]12C[C@@H]1[C@@H](n1cnc3c(NC)nc(Cl)nc31)[C@H](O)[C@@H]2O
NE [1]: inactive

Nc1ncnc2c1ncn2[C@@]12C[C@@H]1[C@H](COP(=O)(O)O)[C@H](O)[C@@H]2O
Activity (Rattus norvegicus): 0%

CSc1nc(N)c2ncn([C@H]3[C@H](O)[C@H](O)[C@@]4(COP(=O)(O)OP(=O)(O)O)C[C@@H]34)c2n1
EC50 (P2Y purinoceptor 1 [2]): 0.0004 µM
% of maximal effect (P2Y purinoceptor 2 [3]): 54%
NE [4]: inactive
NE [5]: inactive
EC50 (P2Y purinoceptor 1 [6]): 0.00088 µM

C[S+]([O-])c1nc(N)c2ncn([C@H]3[C@H](O)[C@H](O)[C@@]4(COP(=O)(O)O)C[C@H]34)c2n1 (stereo partly drawn)
EC50 (P2Y purinoceptor 1 [6]): 0.0366 µM

CNc1nc(Cl)nc2c1ncn2C1C(O)C(O)[C@@]2(COP(=O)(O)OP(=O)(O)OP(=O)(O)O)C[C@@H]12 (stereo partly drawn)
EC50 (P2Y purinoceptor 1 [2]): 0.009 µM
EC50 (P2Y purinoceptor 2 [7]): 8.4 µM
EC50 (P2Y purinoceptor 1 [6]): 0.006 µM

Nc1ncnc2c1ncn2[C@H]1[C@H](O)[C@H](O)[C@@]2(COP(=O)(O)O)C[C@H]12
Activity (Rattus norvegicus): 0.14%
NE [8]: inactive

Nc1ncnc2c1ncn2[C@@H]1O[C@H](COP(=O)(O)O)[C@@H](O)[C@H]1O
Activity (Rattus norvegicus): 100%
NE [1]: inactive

Nc1ncnc2c1ncn2[C@@H]1O[C@H](COP(=O)(O)OP(=O)(O)OP(=O)(O)O)[C@@H](O)[C@H]1O [ADENOSINE TRIPHOSPHATE]
Activity [9]: 100%
Activity [10]: 100%
EC50 (P2Y purinoceptor 2 [7]): 0.085 µM
NE [11]: inactive

Nc1nc(Cl)nc2c1ncn2C1C(O)C(O)[C@@]2(COP(=O)(O)OP(=O)(O)OP(=O)(O)O)C[C@@H]12 (stereo partly drawn)
EC50 (P2Y purinoceptor 1 [2]): 0.007 µM
EC50 (P2Y purinoceptor 2 [7]): 1.9 µM
EC50 (P2Y purinoceptor 1 [6]): 0.003 µM

CNc1ncnc2c1ncn2C1C(O)C(O)[C@@]2(COP(=O)(O)OP(=O)(O)OP(=O)(O)O)C[C@@H]12 (stereo partly drawn)
EC50 (P2Y purinoceptor 1 [2]): 0.033 µM
EC50 (P2Y purinoceptor 2 [7]): 0.197 µM
EC50 (P2Y purinoceptor 1 [6]): 0.092 µM

CSc1nc(N)c2ncn([C@@H]3O[C@H](COP(=O)(O)O)[C@@H](O)[C@H]3O)c2n1
NE (P2Y purinoceptor 1 [12]): inactive
NE [4]: inactive
% of maximal effect [13]: 15%
